Numbering of substitutions follows the chain as printed. Names and notes keep the numbering of the source.
How the values were obtained:
[1] = molecular target: H3Kc9me3 601 dinucleosome with 20 bp DNA linker (Xenopus laevis); assay: negative stain electron microscopy
[2] = molecular target: T1, ZMET2 (Zea mays, UniProt Q9AXT8); assay: DNA methyltransferase assay on unmethylated or hemimethylated 38 bp duplexed DNA; assay type: biochemical; details: 300 nM 38 bp duplex; single-turnover, saturating ZMET2; no peptide; n=2
T1 sequence (Q9AXT8 1-912): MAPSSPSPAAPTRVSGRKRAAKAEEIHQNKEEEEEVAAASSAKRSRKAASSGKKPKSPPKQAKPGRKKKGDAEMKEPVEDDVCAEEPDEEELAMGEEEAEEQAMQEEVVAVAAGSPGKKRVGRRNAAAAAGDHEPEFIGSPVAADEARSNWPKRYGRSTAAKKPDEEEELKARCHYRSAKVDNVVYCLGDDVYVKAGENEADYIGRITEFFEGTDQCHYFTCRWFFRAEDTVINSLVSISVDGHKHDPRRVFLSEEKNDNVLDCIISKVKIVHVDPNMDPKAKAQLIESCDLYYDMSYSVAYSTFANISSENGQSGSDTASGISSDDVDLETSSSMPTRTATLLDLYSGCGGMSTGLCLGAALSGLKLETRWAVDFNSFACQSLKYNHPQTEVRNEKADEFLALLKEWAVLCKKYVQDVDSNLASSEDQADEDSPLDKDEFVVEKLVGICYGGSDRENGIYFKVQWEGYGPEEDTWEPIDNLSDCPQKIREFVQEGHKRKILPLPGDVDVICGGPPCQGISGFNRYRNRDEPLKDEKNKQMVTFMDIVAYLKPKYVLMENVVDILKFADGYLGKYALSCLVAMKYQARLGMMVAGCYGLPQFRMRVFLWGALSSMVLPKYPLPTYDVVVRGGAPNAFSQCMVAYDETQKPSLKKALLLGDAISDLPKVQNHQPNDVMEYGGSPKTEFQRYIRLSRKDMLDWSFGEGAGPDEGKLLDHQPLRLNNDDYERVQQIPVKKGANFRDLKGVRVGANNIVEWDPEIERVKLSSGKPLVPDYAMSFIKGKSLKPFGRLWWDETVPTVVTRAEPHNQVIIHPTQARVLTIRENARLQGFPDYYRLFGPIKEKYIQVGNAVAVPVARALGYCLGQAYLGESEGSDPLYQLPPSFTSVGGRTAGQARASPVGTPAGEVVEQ

[3] = molecular target: ZMET2 (Zea mays, UniProt Q9AXT8 1-912); assay: fluorescence polarization
[4] = Size-exclusion chromatography coupled to multi angle light scattering; assay type: physicochemical; details: 20 mM Tris-HCl pH 8.0, 150 mM NaCl, 1 mM DTT; Figure S1E
In short: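 Recombinant ZMET2 was expressed with 0.2 mM IPTG at 20°C for 16–18 h, then purified by imidazole elution, TEV cleavage, Q anion exchange and Superdex 200 gel filtration. Samples were filtered and injected onto an S 050 size-exclusion column equilibrated overnight in MALS buffer. Molar mass was read by inline multi-angle light scattering with refractive index detection.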

[5] = tested on: naked 157 bp DNA; assay type: biochemical; details: in words, H3K9me0/2 peptides in trans, Figure S4E
[6] = tested on: H3Kc9me3 mononucleosomes; assay: FP binding of ZMET2 mutants to H3Kc9me3 mononucleosomes; set-up: species or system Xenopus laevis
[7] = FP binding of ZMET2 mutants to H3K9me2 tail peptides; details: in words; fluorescence polarization; n=2

“full-length recombinant ZMET2 (wild type) (from UniProt Q9AXT8 1-912) (enzyme)” showed a stoichiometry N (ZMET2 per dinucleosome) [1] of 1.

In the case of “unmethylated: AACGCAGCATGCGCTGCTAGC GCAGCTAGCGCTGCATG (DNA AACGCAGCATGCGCTGCTAGCGCAGCTAGCGCTGCATG; DNA, backbone not given here)”, the “rate constant, 38 bp duplexed DNA without peptide” value [2] is reported as 5.3E-5 (±1.1E-5) min^−1.

B1: 38 bp unmethylated duplex (dsDNA)
DNA 1: AACGCAGCATGCGCTGCTAGCGCAGCTAGCGCTGCATG
DNA 2: CATGCAGCGCTAGCTGCGCTAGCAGCGCATGCTGCGTT
For B1, the binding signal [3] was 32 fold tighter than without H3K9me2.

B2: 38 bp hemimethylated duplex (dsDNA)
DNA 1: B1 DNA 1
DNA 2: B1 DNA 2
modifications: 5mC at positions 5, 14, 23 and 32 of strand 1; complement unmethylated
In the case of B2, the binding signal [3] is reported as 36 fold tighter than without H3K9me2.

B3: ZMET2: full-length recombinant maintenance DNA methyltransferase from Zea mays (protein)
chain: T1 sequence (Q9AXT8 1-912)
modifications: left off: 6xHis, N-terminal, cleaved | SUMO, N-terminal, state not stated
In the case of B3, the “oligomeric state by molar mass measurement” value [4] is reported as “monomer”.

B4: CDx: ZMET2 mutated in the aromatic cage of the CD (F441A) (protein)
chain: T1 sequence (Q9AXT8 1-912) with F441A
modifications: left off: 6xHis, N-terminal, cleaved | SUMO, N-terminal, state not stated
In the case of B4, the “rate constant relative to wild type ZMET2, naked DNA” value [5] is reported as “comparable to wild type ZMET2”, the “fold decrease in affinity for H3Kc9me3 nucleosomes vs wild type ZMET2” value ([6]; fluorescence polarization, n=2) is reported as 4 fold and the “binding to H3K9me2 peptides relative to wild type ZMET2” value [7] is reported as “significantly decreased compared to wild type ZMET2”.

B5: BAHx: ZMET2 mutated in the aromatic cage of the BAH domain (W224L) (protein)
chain: T1 sequence (Q9AXT8 1-912) with W224L
modifications: left off: 6xHis, N-terminal, cleaved | SUMO, N-terminal, state not stated
With B5 the “affinity for H3Kc9me3 nucleosomes relative to wild type ZMET2” value ([6]; in words, n=4) was “modestly tighter affinity for H3Kc9me3 nucleosomes” and the “binding to H3K9me2 peptides relative to wild type ZMET2” value [7] was “did not show a defect, showing instead modestly tighter binding”.

Source: publication PMC6407616 (Molecular cell, 2018)
